Source: PubChem
TDP2 inh – human TDP2 enzyme inhibitors, primary screen, biochemical, epi absorbance, recombinant enzyme. Tyrosyl-DNA phosphodiesterase 2 (Homo sapiens), O95551. T5PNP hydrolysis, p-nitrophenol absorbance 415 nm. inhibition, % at 12.8 µM. hit rate 0.34% among 370,000. AID 720702, 2013;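 active means inhibition above the mean of all tested compounds plus 3 SD, set per campaign, cut at about 25% in these data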;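 further: 0% = DMSO with enzyme and 100% = buffer with substrate but no TDP2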
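Test system: human TDP2 enzyme; Input: 120 nM TDP2 per well; Buffer or medium: Mg2+-containing Tris-HCl buffer, pH 7.5; Reagent: 5 mM T5PNP; Dosing: 12.8 µM single point, 1% DMSO; Incubation: reaction 2 h, 37 °C; Detection: p-Nitrophenol epi absorbance; Read-out: % inhibition relative to enzyme-containing and enzyme-free wells; Replicates: single well per compound.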
CTSL1 counter – Fasciola hepatica cathepsin L1 inhibitors, primary screen, counter-screen for PFM18AAP inhibitor project, biochemical, QFRET, fluorogenic peptide substrate; recombinant F. hepatica cathepsin L1, Z-Leu-Arg-MCA fluorescence; inhibition, % at 5.96 µM; hit rate 0.49% among 300,000;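 active means inhibition above the mean of all tested compounds plus 3 SD, set per screening campaign, cut at about 17% in these data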;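 further: 0% = plate median of test compound wells and 100% = 1 µM Z-Phe-Ala-diazomethylketone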
PRMT1 FP inh – PRMT1 methyltransferase inhibitors, primary screen, biochemical, fluorescence polarization; Protein arginine N-methyltransferase 1 (Homo sapiens), Q99873; AID 652257, 2013; recombinant PRMT1, activity-based probe fluorescence polarization; inhibition, % at 2.79 µM; hit rate 1.3% among 370,000;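 active means inhibition above about 21% made by adding two undisclosed values, limit read from the data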
PAD4 FP inh – human PAD4 inhibitors, primary screen, biochemical, fluorescence polarization, 1536-well format; Protein-arginine deiminase type-4 (Homo sapiens), Q9UM07; recombinant PAD4, RCA probe fluorescence polarization; inhibition, % at 6.36 µM; hit rate 0.41% among 330,000; AID 485272, 2010;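 active means percent inhibition above a cutoff equal to the mean of all tested compounds plus 3 SD, cut at about 15% in these data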;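 further: 0% = PAD4 with RCA probe and DMSO and 100% = probe without PAD4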
Target sequence (Q9UM07 whole entry, looked up): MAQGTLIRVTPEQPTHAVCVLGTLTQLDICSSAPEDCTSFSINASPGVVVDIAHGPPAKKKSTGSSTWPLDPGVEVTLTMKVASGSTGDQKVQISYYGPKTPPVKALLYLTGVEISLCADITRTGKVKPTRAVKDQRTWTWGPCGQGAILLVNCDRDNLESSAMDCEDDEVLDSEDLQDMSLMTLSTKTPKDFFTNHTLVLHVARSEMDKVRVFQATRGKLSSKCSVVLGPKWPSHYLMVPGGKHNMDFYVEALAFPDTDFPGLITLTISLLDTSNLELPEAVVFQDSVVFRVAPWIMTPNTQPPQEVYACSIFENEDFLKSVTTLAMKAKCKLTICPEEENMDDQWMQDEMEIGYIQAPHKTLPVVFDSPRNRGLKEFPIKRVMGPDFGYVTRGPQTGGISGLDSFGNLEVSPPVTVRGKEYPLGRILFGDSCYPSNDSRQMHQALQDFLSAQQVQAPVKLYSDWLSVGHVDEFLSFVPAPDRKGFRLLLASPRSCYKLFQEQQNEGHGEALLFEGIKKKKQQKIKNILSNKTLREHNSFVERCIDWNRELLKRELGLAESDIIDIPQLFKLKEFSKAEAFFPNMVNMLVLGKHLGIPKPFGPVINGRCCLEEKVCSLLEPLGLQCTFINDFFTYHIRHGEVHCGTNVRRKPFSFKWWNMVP
GSTO1 counter – inhibitors of recombinant GSTO1, primary screen, counter-screen for RBBP9 inhibitor project, biochemical, fluorescence polarization; Glutathione S-transferase omega-1 (Homo sapiens), P78417; activity-based probe fluorescence polarization; inhibition, % at 5.96 µM; hit rate 1.1% among 300,000; AID 1974, 2009;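 active means inhibition above the campaign mean inhibition plus 3 SD, cut at about 35% in these data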;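 further: 0% = GSTO1-1 with DMSO and 100% = wells lacking GSTO1-1 enzyme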
PRMT1 inh conf – PRMT1 methyltransferase inhibitors, confirmation, biochemical, fluorescence polarization, triplicate. shares compounds with PRMT1 FP inh. recombinant His-PRMT1, activity-based probe fluorescence polarization. inhibition, % at 2.79 µM. hit rate 42% among 3,300;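 active means mean inhibition across replicates above the hit cutoff derived for the earlier primary screen, cut at about 22% in these data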
Active calls of the source: *. This is a sample that favours compounds with a hit; in the whole collection about 2.5% have one here.

COC(=O)[C@]1(C)CCC[C@@]2(C)C3CC[C@@]4(C)C[C@]3(CCC21)CC(=O)N4 (some centres undefined) was read as TDP2 inh 4.0, PRMT1 FP inh -3.2 and PAD4 FP inh 1.8.
For O=C(O)c1ccc(-n2c(O)c(C=C3N=c4ccccc4=N3)sc2=S)cc1 the results were TDP2 inh 7.3, CTSL1 counter 2.8, PRMT1 FP inh 29.5*, PAD4 FP inh -1.2, GSTO1 counter -3.4 and PRMT1 inh conf 21.0.
For CCn1c(C)c(CS(=O)(=O)c2ccccc2)[nH]c1=O the results were TDP2 inh -3.4, CTSL1 counter 0.0, PRMT1 FP inh 69.3*, PAD4 FP inh 5.4, GSTO1 counter 9.3 and PRMT1 inh conf 72.6*.
Nc1ccc(O)cc1C(=O)OCC(=O)c1ccc(C2CCCCC2)cc1 was read as TDP2 inh 7.3, CTSL1 counter -1.9, PRMT1 FP inh 29.3*, PAD4 FP inh -8.4, GSTO1 counter 10.3 and PRMT1 inh conf -0.5.
Cc1nnc(Sc2cc(NCCCO)c([N+](=O)[O-])c3nonc23)s1 was read as TDP2 inh -3.4, PRMT1 FP inh 90.9* and PRMT1 inh conf 84.3*.
For CCN(CC(=O)NCc1cccs1)CC(=O)Nc1cccc(S(N)(=O)=O)c1 the results were TDP2 inh 3.9, PRMT1 FP inh 43.8*, PAD4 FP inh -5.0 and PRMT1 inh conf -3.3.
Screening Cc1cnc(C)c(Nc2nc(C(N)Cc3ccc(F)cc3)cs2)n1 (centres undefined) returned TDP2 inh 4.5 and PRMT1 FP inh -1.1.
`COc1ccccc1NC(=O)CSc1nccc(-c2ccco2)n1` gave TDP2 inh -16.1, PRMT1 FP inh 31.6*, PAD4 FP inh -2.4 and PRMT1 inh conf 6.6.
Screening O=C(CCNC(=O)c1ccco1)NCCc1ccc(Cl)cc1 returned TDP2 inh -2.1, PRMT1 FP inh 47.4* and PRMT1 inh conf 1.1.
CC(C)CNc1cccc2c1S(=O)(=O)N(Cc1cn(Cc3ccc(C(F)(F)F)cc3)nn1)Cc1ccccc1O2 was read as TDP2 inh 3.2 and PRMT1 FP inh -0.5.
COC(=O)[C@]12C[C@H](CC(=O)N3CCN(C(=O)c4ccco4)CC3)C(=O)N(Cc3ccco3)C1=C[C@H](C(C)(C)C)O[C@@H]2C was read as TDP2 inh 1.9 and PRMT1 FP inh 2.8.
For Cc1ccc2c3c(cccc13)-c1ccccc1C2=O the results were TDP2 inh 4.8, CTSL1 counter 0.6, PRMT1 FP inh 5.8, PAD4 FP inh 0.1 and GSTO1 counter -3.9.
`O=C(O)c1cc(N2C(=O)C=CC2=O)cc(N2C(=O)C=CC2=O)c1` gave TDP2 inh 12.9, PRMT1 FP inh 74.8* and PRMT1 inh conf 96.5*.
For COC(=O)[C@]12C[C@H](CC(=O)N3CCCC3)C(=O)N(Cc3ccc4c(c3)OCO4)C1=C[C@H](C(C)C)O[C@@H]2C1CC1 the results were TDP2 inh -1.2 and PRMT1 FP inh -5.5.
CN1CCN(c2ccc3c(c2)Oc2ccccc2CN(Cc2cn(Cc4cccc(C(F)(F)F)c4)nn2)S3(=O)=O)CC1 was read as TDP2 inh -2.7 and PRMT1 FP inh -0.7.
For CCCC[C@@H]1C(=O)N2N=C(c3ccccc3)c3ccccc3[C@H]2N2N=C(c3ccccc3)c3ccccc3[C@@H]12 the results were TDP2 inh 2.8 and PRMT1 FP inh -1.5.
Screening COc1ccc(N2C(=O)CSC23C(=O)Nc2ccccc23)cc1OC (centres undefined) returned TDP2 inh 1.3, CTSL1 counter -3.2, PRMT1 FP inh 0.1, PAD4 FP inh 6.7 and GSTO1 counter -3.0.
For Cc1ccc(NC(=O)C2=NNC(=O)CC2)cc1S(=O)(=O)Nc1ccc(SC(F)F)cc1 the results were TDP2 inh -3.8, PRMT1 FP inh 27.1*, PAD4 FP inh 5.3 and PRMT1 inh conf 20.1.
`C=CCn1c(SCC(=O)N2N=C(c3ccco3)CC2c2ccco2)nnc1-c1ccncc1` (centres undefined) gave TDP2 inh 3.3, CTSL1 counter -2.8, PRMT1 FP inh 2.5, PAD4 FP inh -3.3 and GSTO1 counter -2.3.
C[C@H]1[C@@H](C(=O)N2CCCC2)Cc2nc3ccccc3nc2C[C@@H]1c1ccccc1 was read as TDP2 inh 6.2 and PRMT1 FP inh 1.4.
O=C(c1cccc(Oc2ccccc2)c1)N1CCC(Oc2cccnc2)CC1 was read as TDP2 inh 9.6 and PRMT1 FP inh -2.4.
Screening CSc1ccccc1NC(=O)c1ccccc1 returned TDP2 inh 4.2, CTSL1 counter 1.8, PRMT1 FP inh -0.2, PAD4 FP inh 1.3 and GSTO1 counter 21.8.
`Cc1cccc2nc(CSCc3ccco3)cn12` gave TDP2 inh 4.3, CTSL1 counter -1.8, PRMT1 FP inh 27.3*, PAD4 FP inh -4.0, GSTO1 counter 0.3 and PRMT1 inh conf 15.5.
`COc1c(O)cccc1[C@H](O)C1CCN(CCc2ccc(F)cc2)CC1` gave TDP2 inh 3.5, CTSL1 counter 0.3, PRMT1 FP inh 28.8*, PAD4 FP inh -0.7, GSTO1 counter -3.5 and PRMT1 inh conf 1.7.
Screening CCCC(C)c1nnc(NC(=O)c2cc(C(=O)OC)cc([N+](=O)[O-])c2)s1 (centres undefined) returned TDP2 inh -2.5, CTSL1 counter 3.6, PRMT1 FP inh 28.6*, PAD4 FP inh -4.2, GSTO1 counter -28.1 and PRMT1 inh conf 54.3*.
`COCC(=O)N[C@@H]1C[C@@H]2O[C@H](CO)CC[C@@H]2O[C@@H]1CCc1ccc(-c2ccccc2)cc1` gave TDP2 inh 4.2 and PRMT1 FP inh 1.7.
`CCc1c(O)nc(SCC(=O)Nc2ccc(Br)cc2)n(-c2ccc(C)cc2)c1=O` gave TDP2 inh 2.9, CTSL1 counter 6.1, PRMT1 FP inh 45.4*, PAD4 FP inh -6.8, GSTO1 counter -1.9 and PRMT1 inh conf 33.1*.
COc1ccc(C(=O)CSC#N)cc1OC was read as TDP2 inh -12.6, CTSL1 counter 4.4, PRMT1 FP inh 40.7*, PAD4 FP inh 12.6, GSTO1 counter 2.8 and PRMT1 inh conf 22.7*.
